Data published in ChEMBL document CHEMBL3621194, “Synthesis of Triazole-Linked Analogues of c-di-GMP and Their Interactions with Diguanylate Cyclase” (J Med Chem, 2015).
Calls of active or inactive are those of the source. The rule behind the calls is not given here.

Tests used:
Pseudomonas aeruginosa [1] = assay: Inhibition of Pseudomonas aeruginosa RocR assessed as residual enzyme activity at 100 uM using 30 uM c-di-GMP substrate
Summary of the method: (§1)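 RocR PDE activity measured with 30 µM c-di-GMP substrate, with or without inhibitors. For IC50, initial velocity used and residual activity fitted to log-dose vs response curve; points are mean and SD of three independent experiments. Single-point screens used 100 µM compound.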

Caulobacter vibrioides = assay: Inhibition of Caulobacter crescentus PleD assessed as residual enzyme activity at 100 uM using 100 uM GTP substrate
Summary of the method: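 PleD residual DGC activity at 100 µM compound with 100 µM GTP substrate, measured by circular dichroism, or by reverse-phase HPLC of nucleotide content when compound CD spectra interfered.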

[2] = Inhibition of Caulobacter crescentus PleD; parameters: species or system Caulobacter vibrioides
Summary of the method: (§2)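 DGC activity of PleD measured by circular dichroism with 100 µM GTP substrate; where compound CD spectra interfered, nucleotide content analysed by reverse-phase HPLC. Initial velocity used for IC50; residual activity versus inhibitor concentration fitted to log-dose vs response curve, mean and SD of three independent experiments.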

Escherichia coli = assay: Inhibition of biofilm formation of Escherichia coli MG1655 7.81 to 500 uM incubated for 16 hrs by crystal violet staining method; format: functional, organism-based
Summary of the method: (§3)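 P. aeruginosa PAO1 or E. coli MG1655 grown 14 h at 37°C in M9 with 0.4% glucose (E. coli medium also with 2.5% LB). Cultures diluted in fresh medium, compound in DMSO or DMSO alone added, then incubated 16 h at 30°C. Planktonic A600 read; wells washed with PBS, air-dried, stained with 1% crystal violet, solubilised in ethanol, A595 read.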

[3] = Inhibition of Caulobacter crescentus PleD using 100 uM GTP substrate; parameters: species or system Caulobacter vibrioides; summary of the method: as §2
Pseudomonas aeruginosa [4] = assay: Inhibition of biofilm formation of Pseudomonas aeruginosa PAO1 at 7.81 to 500 uM incubated for 16 hrs by crystal violet staining method; format: functional, organism-based; summary of the method: as §3
Pseudomonas aeruginosa [5] = assay: Effect on cdrA expression in Pseudomonas aeruginosa PAO1 at 200 uM by real time RT-PCR method; format: functional, organism-based
Summary of the method: (§4)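 P. aeruginosa PAO1 grown at 37°C in M9 minimal medium with 0.4% glucose, plus DMSO or 200 µM compound in DMSO, to A600 2.0. Total RNA extracted, DNase-treated, reverse transcribed; qPCR with 5 ng cDNA per reaction and 300 nM primers, fluorescence read in the 60°C step. Normalized to 16S rRNA; relative fold change by 2∆∆Ct method.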

Pseudomonas aeruginosa [6] = assay: Effect on pctC expression in Pseudomonas aeruginosa PAO1 at 200 uM by real time RT-PCR method; format: functional, organism-based; summary of the method: as §4
Pseudomonas aeruginosa [7] = assay: Inhibition of Pseudomonas aeruginosa YfiN containing HAMP-GGDEF domain assessed as residual enzyme activity up to 250 uM
Pseudomonas aeruginosa [8] = assay: Inhibition of Pseudomonas aeruginosa WspR assessed as residual enzyme activity at 100 uM
Summary of the method: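 WspR DGC activity measured by circular dichroism under the same conditions as for PleD, with 100 µM compound; read-out as residual activity.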

[9] = Inhibition of Pseudomonas aeruginosa RocR assessed as residual enzyme activity using 30 uM c-di-GMP substrate; summary of the method: as §1

Structure (SMILES)	Activity (Pseudomonas aeruginosa [1])	Activity (Caulobacter vibrioides)	other results
Nc1nc2c(ncn2[C@@H]2O[C@H](COCc3cn(C[C@H]4O[C@@H](n5cnc6c(=O)[nH]c(N)nc65)[C@H](O)[C@@H]4O)nn3)[C@@H](O)[C@H]2O)c(=O)[nH]1	88%	63%	
Nc1nc2c(ncn2CCCn2cc(COC[C@H]3O[C@@H](n4cnc5c(=O)[nH]c(N)nc54)[C@H](O)[C@@H]3O)nn2)c(=O)[nH]1	163%	82%	
Nc1nc2c(ncn2CCCCn2cc(Cn3cnc4c(=O)[nH]c(N)nc43)nn2)c(=O)[nH]1	92%	87%	
Nc1ncnc2c1ncn2[C@@H]1O[C@H](COCc2cn(C[C@H]3O[C@@H](n4cnc5c(N)ncnc54)[C@H](O)[C@@H]3O)nn2)[C@@H](O)[C@H]1O	113%	105%	
Clc1ncnc2c1ncn2CCCn1cc(Cn2cnc3c(Cl)ncnc32)nn1	93%	97%	
Nc1nc2c(ncn2[C@@H]2O[C@@H]3COP(=O)(O)O[C@H]4[C@@H](O)[C@H](n5cnc6c(=O)[nH]c(N)nc65)O[C@@H]4COP(=O)(O)O[C@H]3[C@H]2O)c(=O)[nH]1			IC50 [2]: 5 µM
Nc1ncnc2c1ncn2CCCn1cc(Cn2cnc3c(N)ncnc32)nn1	64%	106%	
Nc1nc2c(ncn2CCCn2cc(Cn3cnc4c(=O)[nH]c(N)nc43)nn2)c(=O)[nH]1	41%	12.5%	inhibition (Pseudomonas aeruginosa [7]): inactive; inhibition (Escherichia coli): inactive; Activity (Pseudomonas aeruginosa [8]): 20%; IC50 [3]: 17.5 µM; IC50 [9]: 66.3 µM; inhibition (Pseudomonas aeruginosa [4]): inactive; Activity (Pseudomonas aeruginosa [5]): inactive; Activity (Pseudomonas aeruginosa [6]): inactive
Nc1nc(NCc2ccccc2)c2ncn(CCCn3cc(Cn4cnc5c(NCc6ccccc6)nc(N)nc54)nn3)c2n1	75%	109%	

More lines, main results first:

Activity (Pseudomonas aeruginosa [1])	Activity (Caulobacter vibrioides)	Structure (SMILES)	other results
70%	96%	CNc1nc(N)nc2c1ncn2CCCn1cc(Cn2cnc3c(NC)nc(N)nc32)nn1	
79%	97%	Nc1nc2c(ncn2[C@@H]2O[C@H](Cn3cc(COC[C@H]4O[C@@H](n5cnc6c(N)ncnc65)[C@H](O)[C@@H]4O)nn3)[C@@H](O)[C@H]2O)c(=O)[nH]1	
77%	89%	Nc1nc2c(ncn2Cc2cn(C[C@H]3O[C@@H](n4cnc5c(=O)[nH]c(N)nc54)[C@H](O)[C@@H]3O)nn2)c(=O)[nH]1	
128%	98%	Nc1nc(Cl)c2ncn(CCCCn3cc(Cn4cnc5c(Cl)nc(N)nc54)nn3)c2n1	
96%	32%	Nc1nc(Cl)c2ncn(CCCn3cc(Cn4cnc5c(Cl)nc(N)nc54)nn3)c2n1	inhibition (Escherichia coli): inactive; IC50 [3]: 25.5 µM; inhibition (Pseudomonas aeruginosa [4]): inactive; Activity (Pseudomonas aeruginosa [5]): inactive; Activity (Pseudomonas aeruginosa [6]): inactive
86%	92%	Nc1nc(Cl)c2ncn(CCn3cc(Cn4cnc5c(Cl)nc(N)nc54)nn3)c2n1	
77%	104%	Nc1nc2c(ncn2CCn2cc(Cn3cnc4c(=O)[nH]c(N)nc43)nn2)c(=O)[nH]1	
